Among the data in ChEMBL document CHEMBL4311965, “Antimicrobial activity of amphipathic α,α-disubstituted β-amino amide derivatives against ESBL - CARBA producing multi-resistant bacteria; effect of halogenation, lipophilicity and cationic character” (Eur J Med Chem, 2019) are MIC, selectivity ratio and EC50 values, retold here.

SMILES strings stand for the structures. Values after ≈ are worked out from the molar mass of the structure shown.

For data set [1], the system named is Acinetobacter baumannii. Kind of data set: Antibacterial activity against multidrug-resistant Acinetobacter baumannii K44-35 producing oxcillinase-23 cultured in MHB medium assessed as reduction in bacterial growth incubated for 24 hrs by microdilution susceptibility test. It is filed as functional. The conditions noted are these: K44-35, 24 h. The method, boiled down:
(§1)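 Broth microdilution per CLSI M07-A9 (modified). Working solutions made from concentrated DMSO stocks kept at r.t., diluted in double-distilled water, final DMSO <1%. Inoculum 1–1.2 x 10⁶ cells/mL in Mueller-Hinton broth, mixed 1:1 with compound. 37 °C, 24 h, four parallels. Read as OD₆₀₀. Where precipitation left residual OD, the point of major OD decrease was taken as the inhibitory concentration.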

The test system of data set [2] is Acinetobacter baumannii. The data set can be described thus: Antibacterial activity against multidrug-resistant Acinetobacter baumannii K47-42 producing oxcillinase-23 cultured in MHB medium assessed as reduction in bacterial growth incubated for 24 hrs by microdilution susceptibility test. It is filed as functional. The following applies: K47-42, 24 h. The method, boiled down: as §1

Data set [3] relates to Staphylococcus aureus. The data set can be described thus: Antibacterial activity against multidrug-resistant Staphylococcus aureus WIS cultured in MHB medium assessed as reduction in bacterial growth incubated for 24 hrs by microdilution susceptibility test. The data set is classed as functional. The gist of the method: as §1
Data set [4] concerns Enterococcus faecium. Kind of data set: Antibacterial activity against multidrug-resistant Enterococcus faecium 50673722 cultured in BHIB medium assessed as reduction in bacterial growth incubated for 24 hrs by microdilution susceptibility test. It is filed as functional. The following applies: Enterococcus faecium, 50673722, 24 h. The gist of the method: (§2)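 Enterococci grown in Brain Heart Infusion broth, otherwise broth microdilution per CLSI M07-A9 (modified). Concentrated DMSO stocks kept at r.t. and diluted in double-distilled water, final DMSO <1%. Inoculum 1–1.2 x 10⁶ cells/mL mixed 1:1 with compound. 37 °C, 24 h, four parallels. OD₆₀₀ read-out, lowest concentration with no growth.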

In data set [5] the test system is Staphylococcus aureus. The data set can be described thus: Antibacterial activity against multidrug-resistant Staphylococcus aureus IHT 99040 cultured in MHB medium assessed as reduction in bacterial growth incubated for 24 hrs by microdilution susceptibility test. The data set is classed as functional. The conditions noted are these: IHT 99040, 24 h. The gist of the method: as §1

Data set [6] concerns Escherichia coli. The data set can be described thus: Antibacterial activity against Escherichia coli ATCC 25922 cultured in MHB medium assessed as no bacterial growth incubated at 37 degC for 24 hrs by microdilution susceptibility test. The data set is classed as functional. The conditions noted are these: ATCC 25922, 24 h. The gist of the method:
(§3)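 Broth microdilution per CLSI M07-A9 with modifications. Inoculum about 2.5–3 x 10⁴ cells/mL in Mueller-Hinton broth, mixed 1:1 with test derivative. DMSO stocks diluted in double-distilled water, final DMSO <1%. Incubation 24 h at 37 °C (20 °C for C. glutamicum). Growth and sterility controls included; oxytetracycline reference.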

Data set [7] deals with Acinetobacter baumannii. Kind of data set: Antibacterial activity against multidrug-resistant Acinetobacter baumannii K55-13 producing oxcillinase-24 cultured in MHB medium assessed as reduction in bacterial growth incubated for 24 hrs by microdilution susceptibility test. The data set is classed as functional. The following applies: K55-13, 24 h. The method, boiled down: as §1

Data set [8] deals with Escherichia coli. Kind of data set: Antibacterial activity against multidrug-resistant Escherichia coli 50639799 producing Verona integron encoded metallo beta-lactamse-29 cultured in MHB medium assessed as reduction in bacterial growth incubated for 24 hrs by microdilution susceptibility test. The data set is classed as functional. The conditions noted are these: Escherichia coli, 50639799, 24 h. The gist of the method: as §1

Data set [9] can be described thus: Selectivity index, ratio of EC50 for hemolytic activity against human RBC to MIC for antibacterial activity against Staphylococcus aureus ATCC 9144. It is filed as toxicity. The following applies: human red blood cells (RBC). The gist of the method: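 Selectivity index is the RBC haemolysis EC50 divided by the MIC against the E. coli or S. aureus reference strain.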

The subject of data set [10] is Klebsiella pneumoniae. Kind of data set: Antibacterial activity against multidrug-resistant Klebsiella pneumoniae 50531633 producing New Delhi metallo-beta-lactamase-1 and oxcillinase-181 cultured in MHB medium assessed as reduction in bacterial growth incubated for 24 hrs by microdilution susceptibility test. The conditions noted are these: Klebsiella pneumoniae, 50531633, 24 h. The data set is classed as functional. The method, boiled down: as §1

Data set [11] concerns Pseudomonas aeruginosa. Kind of data set: Antibacterial activity against multidrug-resistant Pseudomonas aeruginosa K34-73 producing Verona integron encoded metallo beta-lactamse-4 cultured in MHB medium assessed as reduction in bacterial growth incubated for 24 hrs by microdilution susceptibility test. It is filed as functional. The conditions noted are these: K34-73, 24 h. The method, boiled down: as §1

The test system of data set [12] is Klebsiella pneumoniae. The data set can be described thus: Antibacterial activity against multidrug-resistant Klebsiella pneumoniae K47-25 producing carbapenemase-2 cultured in MHB medium assessed as reduction in bacterial growth incubated for 24 hrs by microdilution susceptibility test. The data set is classed as functional. The conditions noted are these: K47-25, 24 h. The gist of the method: as §1

Data set [13] has as its system Escherichia coli. Kind of data set: Antibacterial activity against multidrug-resistant Escherichia coli 50676002 producing New Delhi metallo-beta-lactamase-1 cultured in MHB medium assessed as reduction in bacterial growth incubated for 24 hrs by microdilution susceptibility test. The data set is classed as functional. The following applies: Escherichia coli, 50676002, 24 h. The method, boiled down: as §1

Data set [14] deals with Klebsiella pneumoniae. Kind of data set: Antibacterial activity against multidrug-resistant Klebsiella pneumoniae 50667959 producing Verona integron encoded metallo beta-lactamse-1 cultured in MHB medium assessed as reduction in bacterial growth incubated for 24 hrs by microdilution susceptibility test. It is filed as functional. The conditions noted are these: Klebsiella pneumoniae, 50667959, 24 h. The method, boiled down: as §1

Data set [15] deals with Pseudomonas aeruginosa. The data set can be described thus: Antibacterial activity against multidrug-resistant Pseudomonas aeruginosa 50692172 producing New Delhi metallo-beta-lactamase-1 cultured in MHB medium assessed as reduction in bacterial growth incubated for 24 hrs by microdilution susceptibility test. It is filed as functional. The conditions noted are these: Pseudomonas aeruginosa, 50692172, 24 h. The method, boiled down:
as §1

The test system of data set [16] is Pseudomonas aeruginosa. The data set can be described thus: Antibacterial activity against multidrug-resistant Pseudomonas aeruginosa 50692520 producing Verona integron encoded metallo beta-lactamse cultured in MHB medium assessed as reduction in bacterial growth incubated for 24 hrs by microdilution susceptibility test. It is filed as functional. The following applies: Pseudomonas aeruginosa, 50692520, 24 h. The method, boiled down:
as §1

The subject of data set [17] is Pseudomonas aeruginosa. The data set can be described thus: Antibacterial activity against Pseudomonas aeruginosa PA01 DSM 19880 (ATCC 15692) cultured in MHB medium assessed as no bacterial growth incubated at 37 degC for 24 hrs by microdilution susceptibility test. It is filed as functional. The conditions noted are these: PAO1 DSM 19880 (ATCC 15692). The method, boiled down: as §3

Data set [18] deals with Pseudomonas aeruginosa. The data set can be described thus: Antibacterial activity against multidrug-resistant Pseudomonas aeruginosa K44-24 producing imipenem-type carbapenemase-14 cultured in MHB medium assessed as reduction in bacterial growth incubated for 24 hrs by microdilution susceptibility test. It is filed as functional. The following applies: K44-24, 24 h. The gist of the method: as §1

In data set [19] the test system is Escherichia coli. Kind of data set: Antibacterial activity against multidrug-resistant Escherichia coli 50857972 producing imipenem-type carbapenemase-26 cultured in MHB medium assessed as reduction in bacterial growth incubated for 24 hrs by microdilution susceptibility test. The data set is classed as functional. The following applies: Escherichia coli, 50857972, 24 h. The gist of the method: as §1

The test system of data set [20] is Corynebacterium glutamicum. The data set can be described thus: Antibacterial activity against Corynebacterium glutamicum ATCC 13032 cultured in MHB medium assessed as no bacterial growth incubated at 20 degC for 24 hrs by microdilution susceptibility test. It is filed as functional. The following applies: ATCC 13032, 24 h. The gist of the method:
as §3

For data set [21], the system named is Enterococcus faecium. Kind of data set: Antibacterial activity against multidrug-resistant Enterococcus faecium K36-18 cultured in BHIB medium assessed as reduction in bacterial growth incubated for 24 hrs by microdilution susceptibility test. The data set is classed as functional. The following applies: K36-18, 24 h. The method, boiled down:
as §2

The test system of the next data set is Erythrocyte. The data set can be described thus: Hemolytic activity against human RBC incubated for 1 hr. The data set is classed as cell-based. The gist of the method:
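Heparinized human blood washed three times in warm PBS and set to 10% hct. Erythrocytes at 1% v/v final, with compound in PBS (DMSO <1%), shaken 1 h at 37 °C and then centrifuged. Supernatant absorbance read at 405 and 545 nm after PBS background subtraction. Haemolysis taken relative to 1% Triton X-100. Three independent replicates, EC50 averaged.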

Data set [22] concerns Acinetobacter baumannii. Kind of data set: Antibacterial activity against multidrug-resistant Acinetobacter baumannii K12-21 producing oxcillinase-58 cultured in MHB medium assessed as reduction in bacterial growth incubated for 24 hrs by microdilution susceptibility test. It is filed as functional. The following applies: K12-21, 24 h. The method, boiled down: as §1

As for `N=C(N)NCCNC(=O)C(CNC(=N)N)(Cc1cc(Br)cc(Br)c1)Cc1cc(Br)cc(Br)c1`, the MIC in the data set with Acinetobacter baumannii [1] worked out at 16 µg/mL (≈ 22.5 µM); with Acinetobacter baumannii [2], 16 µg/mL (≈ 22.5 µM); with Staphylococcus aureus [3], 2 µg/mL (≈ 2.81 µM); in the data set on Enterococcus faecium [4] it was 4 µg/mL (≈ 5.63 µM); in the data set on Staphylococcus aureus [5], 2 µg/mL (≈ 2.81 µM); in the data set with Escherichia coli [6], 8 µg/mL (≈ 11.3 µM). The MIC with Acinetobacter baumannii [7] is 16 µg/mL (≈ 22.5 µM); in the data set on Escherichia coli [8], 8 µg/mL (≈ 11.3 µM); in the data set with Klebsiella pneumoniae [10] it was 16 µg/mL (≈ 22.5 µM); with Pseudomonas aeruginosa [11], 16 µg/mL (≈ 22.5 µM); in the data set on Klebsiella pneumoniae [12], 32 µg/mL (≈ 45 µM); in the data set with Escherichia coli [13], 8 µg/mL (≈ 11.3 µM). Also, the MIC came to 16 µg/mL (≈ 22.5 µM) with Klebsiella pneumoniae [14]; 8 µg/mL (≈ 11.3 µM) with Pseudomonas aeruginosa [15]; 4 µg/mL (≈ 5.63 µM) with Pseudomonas aeruginosa [16]; 4 µg/mL (≈ 5.63 µM) with Pseudomonas aeruginosa [17]; 16 µg/mL (≈ 22.5 µM) with Pseudomonas aeruginosa [18]; 8 µg/mL (≈ 11.3 µM) in the data set on Escherichia coli [19]. In addition, the MIC in data set [20] was 0.25 µg/mL (≈ 0.352 µM); in the data set with Enterococcus faecium [21] it was 4 µg/mL (≈ 5.63 µM); with Acinetobacter baumannii [22], 16 µg/mL (≈ 22.5 µM). For the same compound, in data set [9], the selectivity ratio was 206. Further, the EC50 in the data set with Erythrocyte came to 206 µg/mL (≈ 290 µM).
